In test [1] the test system is Mus musculus. In words: Increase of oedema in BALB/c mouse with FCA-induced inflammation at 0.30 mmol/kg, ip. Type of test: functional. The procedure, abridged: (§1)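 FCA (0.05 mL/paw) injected intradermally into right hind paw of mice, left paw as control. Compounds suspended in water with a few drops of Tween 80, given ip 15 min before FCA. After 3 h both hind paws excised and weighed. Oedema is paw weight increase, compared with control animals given only the vehicle. Means SEM, Student's t-test.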

In test [2] the test system is Mus musculus. In words: Anti-inflammatory activity against of FCA-induced odema in BALB/c mouse assessed as oedema inhibition at 0.30 mmol/kg, ip. The class given is functional. The method in brief: as §1
The subject of another test is Liver microsomes. The test can be described thus: Inhibition of Fe(2+)/ascorbate-induced lipid peroxidation in Fischer 344 rat hepatic microsomal membranes. The class given is functional. The following applies: Microsome.
Test [3] has as its target T1, Acetylcholinesterase (Rattus norvegicus) (UniProt P37136).
T1 sequence (whole entry): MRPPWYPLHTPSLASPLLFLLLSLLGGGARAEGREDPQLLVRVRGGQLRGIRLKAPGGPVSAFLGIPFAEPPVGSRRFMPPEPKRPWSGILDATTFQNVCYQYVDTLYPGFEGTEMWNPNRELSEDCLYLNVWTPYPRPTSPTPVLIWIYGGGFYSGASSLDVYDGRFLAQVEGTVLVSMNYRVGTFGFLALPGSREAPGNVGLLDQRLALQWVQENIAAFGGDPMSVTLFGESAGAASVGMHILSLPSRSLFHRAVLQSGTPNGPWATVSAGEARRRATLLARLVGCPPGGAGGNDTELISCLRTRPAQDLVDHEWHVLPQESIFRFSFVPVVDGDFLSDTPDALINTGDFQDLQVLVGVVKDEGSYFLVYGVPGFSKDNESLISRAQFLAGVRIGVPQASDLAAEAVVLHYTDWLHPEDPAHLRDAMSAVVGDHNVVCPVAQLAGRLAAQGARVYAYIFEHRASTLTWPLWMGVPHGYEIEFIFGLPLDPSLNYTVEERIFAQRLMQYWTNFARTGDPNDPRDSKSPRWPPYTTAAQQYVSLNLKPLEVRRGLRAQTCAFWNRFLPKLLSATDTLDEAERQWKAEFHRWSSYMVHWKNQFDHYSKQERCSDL
In words: Inhibition of Fischer 344 rat brain acetylcholine esterase at 0.6 mM. The method in brief:
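Brains from untreated rats homogenised (20 mg/mL) in 0.1 M phosphate buffer, pH 8, as the enzyme source. Acetylthiocholine is the substrate. Activity is read colorimetrically as thiocholine reacting with dithio-bisnitrobenzoic acid and followed as a time course. Percent inhibition is taken at the end of the incubation period.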

Test [4] concerns the target T2, Seed linoleate 13S-lipoxygenase-1 (Glycine max) (UniProt P08170).
T2 sequence (whole entry): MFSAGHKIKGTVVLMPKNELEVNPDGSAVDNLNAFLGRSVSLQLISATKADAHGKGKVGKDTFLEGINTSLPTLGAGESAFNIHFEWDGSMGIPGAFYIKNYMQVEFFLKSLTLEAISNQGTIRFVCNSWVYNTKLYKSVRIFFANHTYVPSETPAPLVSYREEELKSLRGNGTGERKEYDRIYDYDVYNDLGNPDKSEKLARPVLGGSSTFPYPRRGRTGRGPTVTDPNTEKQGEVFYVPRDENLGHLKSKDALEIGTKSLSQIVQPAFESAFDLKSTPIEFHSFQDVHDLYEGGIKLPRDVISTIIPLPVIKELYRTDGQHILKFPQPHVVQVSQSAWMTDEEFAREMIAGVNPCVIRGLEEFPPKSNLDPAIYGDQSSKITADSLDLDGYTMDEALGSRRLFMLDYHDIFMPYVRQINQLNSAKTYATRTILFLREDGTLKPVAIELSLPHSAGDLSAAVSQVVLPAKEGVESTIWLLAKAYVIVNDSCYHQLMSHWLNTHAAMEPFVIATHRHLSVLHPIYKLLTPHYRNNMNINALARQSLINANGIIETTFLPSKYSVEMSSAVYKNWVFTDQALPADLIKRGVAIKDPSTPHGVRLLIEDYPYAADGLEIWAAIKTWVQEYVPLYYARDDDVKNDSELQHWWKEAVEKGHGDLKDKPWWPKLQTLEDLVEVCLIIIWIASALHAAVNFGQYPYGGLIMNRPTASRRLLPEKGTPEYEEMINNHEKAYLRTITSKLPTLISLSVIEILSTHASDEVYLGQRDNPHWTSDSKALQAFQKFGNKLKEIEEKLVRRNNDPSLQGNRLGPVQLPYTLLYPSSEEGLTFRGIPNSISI
In words: Inhibition of soybean lipoxygenase at 0.3 mM. Also on record: Activity: scale not given: the % may be the effect or the level left. The method in brief:
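Soybean lipoxygenase 250 U/mL in Tris buffer pH 9. Compounds in 60% aqueous ethanol at 0.1–0.3 mM. Reaction started with sodium linoleate 0.1 mM and followed for 7 min at 28 °C by 13-hydroperoxylinoleic acid conjugated diene absorbance at 234 nm.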

In test [5] the test system is Rattus norvegicus. In words: Mortality rate in Fischer 344 rat at 1.6 mmol/kg, sc after 4 days. The class given is functional. The procedure, abridged: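 Rats receive the compound subcutaneously at 1.6 mmol/kg once daily for 4 days. Mortality, perforating gastrointestinal ulcers, melena defecation and body weight change are recorded 24 h after the last injection.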

The test system of test [6] is Rattus norvegicus. In words: Gastrointestinal toxicity in Fischer 344 rat assessed as gastrointestinal ulceration at 1.6 mmol/kg, sc after 4 days. The class given is functional. The method in brief:
(§2)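 Rats dosed subcutaneously at 1.6 mmol/kg once daily for 4 days. Perforating gastrointestinal ulcers, melena defecation, body weight change and mortality recorded 24 h after the last injection.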

Test [7] deals with Rattus norvegicus. In words: Body weight change per 100g in Fischer 344 rat at 1.6 mmol/kg, sc after 4 days. Type of test: functional. The procedure, abridged: as §2
The subject of test [8] is Rattus norvegicus. In words: Triglyceride level in Fischer 344 rat plasma at 0.3 mmol/kg, ip after 24 hrs. Type of test: functional. The procedure, abridged:
(§3)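 Compounds given ip at 0.3 mmol/kg 30 min later. Plasma total cholesterol, LDL-cholesterol and triglycerides measured in mg/dl and expressed as percent reduction against the hyperlipidemic control group. SD, Student's t-test.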

Test [9] has as its system Rattus norvegicus. The test can be described thus: Total cholesterol level in Fischer 344 rat plasma at 0.3 mmol/kg, ip after 24 hrs. Type of test: functional. The procedure, abridged: as §3
Test [10] relates to Rattus norvegicus. The test can be described thus: Decrease in LDL level in Fischer 344 rat plasma at 0.3 mmol/kg, ip after 24 hrs relative to control. The class given is functional. Set-up: scale not given: the % may be the effect or the level left. The method in brief:
as §3

In test [11] the test system is Rattus norvegicus. The test can be described thus: Decrease in total cholesterol in Fischer 344 rat plasma at 0.3 mmol/kg, ip after 24 hrs relative to control. The class given is functional. Set-up: scale not given: the % may be the effect or the level left. The procedure, abridged:
as §3

Test [12] deals with Rattus norvegicus. The test can be described thus: Decrease in triglyceride level in Fischer 344 rat plasma at 0.3 mmol/kg, ip after 24 hrs relative to control. Set-up: scale not given: the % may be the effect or the level left. The class given is functional. The method in brief:
as §3

Test [13] deals with Rattus norvegicus. In words: LDL level in Fischer 344 rat plasma at 0.3 mmol/kg, ip after 24 hrs. The class given is functional. The method in brief: as §3
In test [14] the test system is Mus musculus. In words: Anti-inflammatory activity against of FCA-induced odema in BALB/c mouse assessed as oedema inhibition at 0.15 mmol/kg, ip. The class given is functional. The procedure, abridged:
as §1

Test [15] concerns Mus musculus. In words: Increase of oedema in BALB/c mouse with FCA-induced inflammation at 0.15 mmol/kg, ip. Type of test: functional. The procedure, abridged:
as §1

Test [16] concerns the target T3, Seed linoleate 13S-lipoxygenase-1 (Glycine max, UniProt P08170).
T3 sequence (P08170 whole entry): T2 sequence (whole entry)
The test can be described thus: Inhibition of soybean lipoxygenase after 7 mins.

The source made the active and inactive calls. The rule behind the calls is not given here.

In general, inhibition in vivo refers to the relative decrease from the control value, in per cent. In general, inhibition refers to the drop in the measured response relative to a control, in per cent. `COc1cc(C)ccc1OC(=O)[C@H]1CCCN1C(=O)C(C)C`: the Activity with Mus musculus [1] is 79.3%. The inhibition in vivo at 300 µmol/kg in the test on Mus musculus [2] is 1%. For the same molecule, the outcome (in the test on Liver microsomes; in test [3]) was inactive. For the same molecule, the inhibition in test [4] turned out to be 42%.

On to `CC(C)Cc1ccc([C@H](C)C(=O)O)cc1`, for which, in the test on Liver microsomes, the outcome was inactive. For the same molecule, the inhibition in [3] was 20%.

Molecule `CC(C)C(=O)N1CCC[C@@H]1C(=O)OCCCc1cccnc1` registered an Activity in the test on Mus musculus [1] of 77%. Also, the inhibition in vivo at 300 µmol/kg in the test with Mus musculus [2] was determined as 1%. The outcome (in the test on Liver microsomes; in test [3]) was inactive.

Regarding `CC(C)Cc1ccc(C(C)C(=O)N2CCCC2C(=O)O)cc1` (stereo not drawn), the result in the test on Liver microsomes was inactive.

As to `O=C(O)[C@@H]1CCCN1`, in the test with Liver microsomes, the result was inactive.

For `NCCS` [CYSTEAMINE], the Activity in the test on Rattus norvegicus [5] was 80%; with Rattus norvegicus [6], 40%; in the test on Rattus norvegicus [7] it was -7 g.

In the case of `CC(C)Cc1ccc(C(C)C(=O)N2CCCC2C(=O)OCCCc2cccnc2)cc1` (stereo not drawn), the inhibition in test [3] was 64%.

Consider `CC(C)Cc1ccc(C(C)C(=O)O)cc1` (stereo not drawn) [IBUPROFEN], for which the Activity amounted to 44.6% in the test with Mus musculus [1]; 228 mg/dL in the test on Rattus norvegicus [8]; 50% in the test on Rattus norvegicus [5]; 111 mg/dL in the test with Rattus norvegicus [9]; 32% with Rattus norvegicus [10]; 88% in the test with Rattus norvegicus [6]. Besides, the Activity in the test with Rattus norvegicus [11] is 38%; in the test with Rattus norvegicus [12], 41%; in the test on Rattus norvegicus [7], -13 g; in the test with Rattus norvegicus [13], 38 mg/dL. Further, the inhibition in vivo at 300 µmol/kg in the test with Mus musculus [2] is 53%. Also, in test [3], the inhibition came to 20%.

One may read the IC50 as the concentration that gives 50% inhibition. As for `COc1cc(C)ccc1OC(=O)C1CCCN1C(=O)C(C)c1ccc(CC(C)C)cc1` (stereo not drawn), the inhibition in vivo at 150 µmol/kg in the test with Mus musculus [14] worked out at 21%. Further, the Activity with Mus musculus [1] stood at 49.6%; in the test with Mus musculus [15] it was 67.9%; in test [4] it was 78%. Moreover, the inhibition in vivo at 300 µmol/kg in the test on Mus musculus [2] was found to be 43%. In addition, the result in the test on Liver microsomes was inactive. The inhibition in [3] is 80%. Half-maximal inhibition in test [16] (IC50) required 140 µM.

In the case of `CC(C)C(=O)N1CCCC1C(=O)O` (stereo not drawn), in the test with Liver microsomes, the outcome was inactive.

The record behind these values is ChEMBL document CHEMBL1145528, “Design and study of some novel ibuprofen derivatives with potential nootropic and neuroprotective properties” (Bioorg Med Chem, 2007).
